The target in one data set is antithrombin. The following applies: read-out: Kd of TNS binding to antithrombin; cited from earlier work.
The format of data set [1] is binding. The conditions noted are these: read-out: KD,obs; natural pentasaccharide; I 0.04, pH 6.0, 25°C; measured directly at I 0.04 or calculated from the ionic strength dependence of KD,obs. The essentials: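 Recombinant His-tagged antithrombin (~100 nM), expressed in Sf9 and Ni-NTA purified, was titrated with pentasaccharide at 25°C. Binding was followed by tryptophan fluorescence enhancement (ex 280 nm, em 340 nm). Stocks were diluted extensively. Data were fit by quadratic binding equation for KD and stoichiometry.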

A further data set concerns the target factor Xa (Homo sapiens, UniProt P00742). It is filed as biochemical. The following applies: 20 mM MES; for kH FXa, association rate constant of heparin-complexed antithrombin / kH FXa, fractional wild-type value (in parentheses): natural pentasaccharide complex.
The next data set has as its target factor IXa (Homo sapiens, UniProt P00740). It is filed as biochemical. The following applies: for kH FIXa, association rate constant of heparin-complexed antithrombin / kH FIXa, fractional wild-type value (in parentheses): natural pentasaccharide complex.
A short description of the next data set: Rapid. The conditions noted are these: for 1/K2: natural pentasaccharide, I 0.04, pH 6.0, 25°C, estimated based on factor Xa reactivity enhancements. It is filed as binding.
The mark [2] stands for this setting: 5 mM CaCl2, 0.1 % PEG 8000, pH 6.0, 25°C, ±S.E.
Setting [3] is: 20 mM MES, 5 mM CaCl2, 0.1 % PEG 8000, pH 6.0, 25°C, ±S.E.
The mark [4] stands for this setting: 20 mM MES, 5 mM CaCl2, pH 6.0, 25°C.

Marks after values point to notes of the source that are not given here.

We go through three molecules from article PMC6363533 (Biochemistry, 2018).

Sequence of factor Xa (P00742 41-179 limits assumed): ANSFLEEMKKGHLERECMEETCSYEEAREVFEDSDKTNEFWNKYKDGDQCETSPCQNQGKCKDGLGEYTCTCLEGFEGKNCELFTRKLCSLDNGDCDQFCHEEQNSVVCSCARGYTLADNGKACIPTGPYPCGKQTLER
Sequence of factor Xa (P00742 235-488 limits assumed): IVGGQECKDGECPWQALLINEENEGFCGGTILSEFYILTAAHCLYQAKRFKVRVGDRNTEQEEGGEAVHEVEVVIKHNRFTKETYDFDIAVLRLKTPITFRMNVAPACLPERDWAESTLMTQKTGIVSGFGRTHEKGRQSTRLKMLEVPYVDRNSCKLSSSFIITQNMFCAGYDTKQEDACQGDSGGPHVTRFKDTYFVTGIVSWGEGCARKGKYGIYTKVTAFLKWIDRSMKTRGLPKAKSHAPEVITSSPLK
Sequence of factor IXa (P00740 47-191 limits assumed): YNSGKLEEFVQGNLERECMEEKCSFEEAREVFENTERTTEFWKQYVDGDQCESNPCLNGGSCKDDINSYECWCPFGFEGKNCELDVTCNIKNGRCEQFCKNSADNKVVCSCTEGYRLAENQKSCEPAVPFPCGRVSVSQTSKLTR
Sequence of factor IXa (P00740 227-461 limits assumed): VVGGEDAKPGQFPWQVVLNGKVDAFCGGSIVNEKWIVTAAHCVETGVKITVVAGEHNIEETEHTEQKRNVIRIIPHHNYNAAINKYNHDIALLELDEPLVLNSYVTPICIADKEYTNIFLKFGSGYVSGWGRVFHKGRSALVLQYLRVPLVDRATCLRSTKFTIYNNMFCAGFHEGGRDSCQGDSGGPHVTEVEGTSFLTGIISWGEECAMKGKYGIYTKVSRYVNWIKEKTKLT

As a reminder, the Kd is the free concentration of one partner at which half of the binding sites on the other are occupied at equilibrium, for simple one-to-one binding. In the case of `Cc1ccc(Nc2ccc3cc(S(=O)(=O)O)ccc3c2)cc1` [TNS, 2-p-toluidinylnaphthalene-6-sulfonate], the dissociation constant (Kd) at antithrombin was above 10 µM.

B1: MKM: His-tagged recombinant β-antithrombin double mutant, Lys114 and Arg129 mutated to Met (protein)
chain: HGSPVDICTAKPRDIPMNPMCIYRSPEKKATEDEGSEQKIPEATNRRVWELSKANSRFATTFYQHLADSKNDNDNIFLSPLSISTAFAMTKLGACNDTLQQLMEVFKFDTISEMTSDQIHFFFAKLNCMLYRKAQKSSKLVSANRLFGDKSLTFNETYQDISELVYGAKLQPLDFKENAEQSRAAINKWVSNKTEGRITDVIPSEAINELTVLVLVNTIYFKGLWKSKFSPENTRKELFYKADGESCSASMMYQEGKFRYRRVAEGTQVLELPFKGDDITMVLILPKPEKSLAKVEKELTPEVLQEWLDELEEMMLVVHMPRFRIEDGFSLKEQLQDMGLVDLFSPEKSKLPGIVAEGRDDLYVSDAFHKAFLEVNEEGSEAAASTAVVIAGRSLNPNRVTFKANRPFLVFIREVPLNTIIFMGRVANPCVK
modifications: left off: His6, C-terminal, kept
For the molecule B1, the Kd in data set [1] is 18 µM. In the data set with factor Xa (absence of heparin, 5 mM CaCl2, 0.1 % PEG 8000, pH 6.0, 25°C, ±S.E.), the “k−H FXa, association rate constant of free antithrombin” value is reported as 3.5±0.5 ×10^2 M^−1s^−1. In the data set with factor Xa (absence of heparin, 5 mM CaCl2, pH 6.0, 25°C), the “k−H FXa, fractional wild-type value (in parentheses)” value is 0.61. Further, in the data set with factor Xa (setting [2]), the “kH FXa, association rate constant of heparin-complexed antithrombin” value is 8.5±0.4 ×10^4 M^−1s^−1. The “kH FXa, fractional wild-type value (in parentheses)” value with factor Xa (5 mM CaCl2, pH 6.0, 25°C) is 1.1. In the data set with factor IXa (absence of heparin, 20 mM MES, 5 mM CaCl2, 0.1 % PEG 8000, pH 6.0, 25°C, ±S.E.), the “k−H FIXa, association rate constant of free antithrombin” value was 1.3±0.2×10^1 M^−1s^−1. In addition, the “k−H FIXa, fractional wild-type value (in parentheses)” value in the data set with factor IXa (absence of heparin, 20 mM MES, 5 mM CaCl2, pH 6.0, 25°C) amounted to 0.24. Further, the “kH FIXa, association rate constant of heparin-complexed antithrombin” value with factor IXa (setting [3]) is recorded as 2.1±0.1 × 10^3 M^−1s^−1. Moreover, in the data set with factor IXa (setting [4]), the “kH FIXa, fractional wild-type value (in parentheses)” value worked out at 0.21. Besides, the 1/K2 in the data set “Rapid” is given as ~10^d. In addition, the “Observed rate constant kobs of pentasaccharide binding, no saturable increase” value in the data set “Rapid” (over the range 0.5–20 μM heparin, I 0.04, pH 6, 25°C) is given as ~ 60 s^−1.

B2: MMR: His-tagged recombinant β-antithrombin double mutant, Lys114 and Lys125 mutated to Met (protein)
chain: HGSPVDICTAKPRDIPMNPMCIYRSPEKKATEDEGSEQKIPEATNRRVWELSKANSRFATTFYQHLADSKNDNDNIFLSPLSISTAFAMTKLGACNDTLQQLMEVFKFDTISEMTSDQIHFFFAMLNCRLYRKAQKSSKLVSANRLFGDKSLTFNETYQDISELVYGAKLQPLDFKENAEQSRAAINKWVSNKTEGRITDVIPSEAINELTVLVLVNTIYFKGLWKSKFSPENTRKELFYKADGESCSASMMYQEGKFRYRRVAEGTQVLELPFKGDDITMVLILPKPEKSLAKVEKELTPEVLQEWLDELEEMMLVVHMPRFRIEDGFSLKEQLQDMGLVDLFSPEKSKLPGIVAEGRDDLYVSDAFHKAFLEVNEEGSEAAASTAVVIAGRSLNPNRVTFKANRPFLVFIREVPLNTIIFMGRVANPCVK
modifications: left off: His6, C-terminal, kept
On to B2, for which the Kd in data set [1] is 45 µM. Moreover, the “kH FXa, association rate constant of heparin-complexed antithrombin” value in the data set with factor Xa (setting [2]) was 2.3±0.3 ×10^4 M^−1s^−1. In the data set with factor Xa (5 mM CaCl2, pH 6.0, 25°C), the “kH FXa, fractional wild-type value (in parentheses)” value turned out to be 0.30. Besides, the “kH FIXa, association rate constant of heparin-complexed antithrombin” value with factor IXa (setting [3]) is on record as 3.0±0.1 × 10^2 M^−1s^−1. Besides, the “kH FIXa, fractional wild-type value (in parentheses)” value in the data set with factor IXa (setting [4]) was 0.03. Moreover, the “Heparin-activated reactivity with factor IXa, % of wild-type” value with factor IXa (saturating natural pentasaccharide, MES/Ca2+ pH 6 buffer) was 3%. The 1/K2 in “Rapid” was ~0.5^d.
